Screening data deposited in PubChem by several laboratories.
HCT116 PTEN-null – growth suppressors of cells with PTEN tumor suppressor deletion. HCT116 PTEN-null viability, CellTiter-Glo, 60 h; active compounds read low. viability, % at 10 µM. hit rate 1.2% among 140,000. AID 827;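 active = viability at or below a set limit, 4 SD under the median of all tested compounds, cut at about 3.7% in these data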;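 note: PTEN knockout HCT116 line with beta catenin targeted HCT116 as companion control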
L major viab – Leishmania major promastigote growth inhibition; hit rate 9% among 200,000; Leishmania major promastigotes, resazurin fluorescence viability; inhibition, % at 10 µM; in the data active = inhibition above about 50%;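 note: promastigotes grown with compound for 44 hours at 28 °C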
Autophagy mod – modulators of autophagy. MEF GFP-LC3 puncta imaging; test concentration mostly 10 µM. calls only at 10 µM (by protocol). hit rate 0.98% among 190,000. AID 463193;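 active = percentage of spot-positive cells more than 3 SD above its plate mean, without a fluorescence outlier flag or 80% toxicity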;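 note: spot-positive cell cutoff set from DMSO-treated cells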
HCT116 bCat-KO – beta-catenin-lacking colon tumor cell growth suppression; hit rate 1.5% among 140,000; HCT116 beta-catenin knockout viability, CellTiter-Glo, 60 h; active compounds read low; viability, % at 10 µM;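 active = viability at or under a set limit, the compound median less 4 SD, cut at about 6% in these data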;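 note: 0% = Hyamine 1622 control at 20 µM and 100% = untreated cell control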
Dynein transport – blocks dynein driven cargo transport along microtubules. AID 1381. hit rate 0.47% among 220,000. 3617.4 mouse cells, GR-EGFP nuclear translocation imaging; test concentration mostly 20 µM; stimulated with dexamethasone, 1 µM; active compounds read low. z-score, hits read low;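 active = plate z-score of nuclear minus cytoplasmic receptor signal below a set negative limit, without overly bright fluorescence or cell loss, cut at about -3.5 in these data, passing the limit was not always enough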;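 note: z-score of nuclear minus cytoplasmic ring GR-EGFP intensity difference per well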
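Buffer or medium: tet-free medium with charcoal-stripped serum / Also added: dexamethasone agonist, 1.0 µM final, for 30 min / Timing: induction 48 h, compound 1 h, agonist 30 min / Measured by: high-content fluorescence imaging after fixation / Read-out: nuclear-to-cytoplasmic GR-EGFP distribution per well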
Active calls of the source: *; i = inactive; / = not tested or not shown; + = active, no number. Only some compounds are listed: those with a hit (about 9.2% of all), similar ones and a draw of the others.

SMILES	HCT116 PTEN-null	L major viab	Autophagy mod	HCT116 bCat-KO	Dynein transport
CCOCCCNC(=O)/C(C#N)=C/c1ccc(Cl)c([N+](=O)[O-])c1	/	100*	i	/	0.77
Cc1cccc(C(=O)N[C@H](C(=O)Nc2ccc(C)c(S(=O)(=O)N(C)C)c2)C(C)C)c1	/	9	i	/	0.55
CC1CCCN(CCSc2ccc(Cl)cc2)C1 (stereo not drawn)	84	72*	i	95	-0.86
O=C(NCCSc1ccccc1)c1ccc(CN2CCOCC2)cc1	/	/	/	/	0.015
Cc1ccc(NS(=O)(=O)c2cc(NC(=O)C(C)Oc3ccccc3)ccc2C)c(C)c1 (stereo not drawn)	61	98*	i	73	0.57
Cc1ccc(S(=O)(=O)Nc2ccccc2-c2ccccc2NS(=O)(=O)c2ccc(C)cc2)cc1	76	96*	i	76	-0.047
CC(NC(=O)CCSc1nc(-c2ccc3c(c2)OCO3)cc(C(F)(F)F)n1)c1ccccc1 (stereo not drawn)	62	62*	i	68	0.37
O=C(Nc1ccc(Cl)c(Cl)c1)N(Cc1cccnc1)Cc1ccco1	65	100*	i	71	1.6
C=CCn1c(C)cc(C(=O)COc2ccc(S(=O)(=O)N3CCCC3)cc2[N+](=O)[O-])c1C	13	86*	i	13	0.4
C=C(C)C1CC=C(C)/C(=N/NC(=O)COc2cccc(C)c2)C1 (stereo not drawn)	92	24	i	92	-0.18
CCN(CC)S(=O)(=O)c1ccc(O)c(NS(=O)(=O)c2ccccc2F)c1	101	-10	i	95	-0.24
C=CCNC(=S)NC(=O)c1oc2ccccc2c1C	/	-4	i	/	-1.5
COc1ccccc1N1CCN(S(=O)(=O)Cc2ccccc2Cl)CC1	81	27	i	90	-0.89
O=C(O)C1CC=CCC1C(=O)Nc1cccc(Cl)c1 (stereo not drawn)	98	-4	i	96	1.5
O=C(N/N=C(\c1ccccc1)c1ccccn1)c1cccc([N+](=O)[O-])c1	/	100*	i	/	5.2
COc1ccc(-n2c(O)c(C=Nc3ccccc3)c3ccccc3c2=O)cc1	/	-5	+	/	-0.94
CC(C)c1[nH]nc2c1C(c1cccs1)C(C#N)=C(N)O2 (stereo not drawn)	58	59*	i	57	-2.3
CCOC(=O)c1[nH]c2ccc(F)cc2c1NC(=O)CN1CCc2cc(OC)c(OC)cc2C1	65	0	i	76	3.2
CCN(CC(=O)NCc1ccc(F)cc1)CC(O)COCc1cccc(OC)c1 (stereo not drawn)	94	-5	i	80	-0.39
Cc1cc(=O)[nH]c(SCC(=O)NC2CCCc3ccccc32)n1 (stereo not drawn)	/	/	/	/	-0.15
O=C1C2CCCCC2C(=O)N1Cc1ccccc1 (stereo not drawn)	/	-5	i	/	-0.21
Cc1c(Cl)cccc1NC(CC(=O)c1ccccc1)C(=O)O (stereo not drawn)	73	67*	i	81	0.31
COc1cc(N2CCCC2)c(OC)cc1/C=C(/C#N)c1ccc(F)cc1	96	11	+	79	-2.2
CCNC(=O)COC(=O)c1cccc(Br)c1	/	/	/	/	0.57
N/C(=N\c1nc(CSc2ccc(Cl)cc2)cc(=O)[nH]1)Nc1cccc2ccccc12	78	16	+	74	-0.45
SMILES	HCT116 PTEN-null	L major viab	Autophagy mod	HCT116 bCat-KO	Dynein transport
CCOc1ccc2cc(/C=C/C(=O)c3ccco3)c(Cl)nc2c1	7	64*	i	8	-0.26
COc1ccc2nc(N=Nc3ccc(O)c4ccccc34)sc2c1	9	98*	i	8	1.6
Cc1ccc(Cc2nnc3n(-c4ccccc4)nc(C(=O)c4ccccc4)n3c2=O)cc1	40	13	i	39	0.11
COC(=O)c1ccn(Cc2ccccc2Cl)n1	/	-1	i	/	-1.3
Cc1cc2nc(C)c(Cc3ccccc3)c(=O)n2[nH]1	93	97*	i	85	-0.4
CNC(=S)N1N=C(c2ccc(C)cc2)CC1c1ccc(OC)cc1 (stereo not drawn)	77	97*	i	82	-0.22
Cc1ccn2cc(-c3cccc(NC(=O)C(C)C)c3)nc2c1	/	7	i	/	2.5
CSc1ccc(/C=C(/NC(=O)c2ccc(C)cc2)C(=O)Nc2cccc(C)c2)cc1	89	63*	i	96	0.33
CN(C)/C=C/C(=O)c1ccc(N2CCN(c3ncc(C(F)(F)F)cc3Cl)CC2)cc1	10	1	i	2.1*	1.9
CCN1CCN(c2cc(C)c3cc(NC(=O)c4ccccc4F)ccc3n2)CC1	62	51*	i	54	0.2
COCCNCCCCSc1ccc(Cl)cc1	/	92*	i	/	-1.6
COc1cc(NC(=O)Nc2ccc3c(c2)OCO3)cc(OC)c1OC	/	-6	i	/	-0.042
CC(=O)Nc1ccc2nc(SCC(=O)Nc3ccc(N4CCOCC4)c(Cl)c3)sc2c1	67	20	i	77	1.2
COC(=O)c1c(NC(=O)CC2Nc3ccccc3NC2=O)sc(C)c1C (stereo not drawn)	1.9*	-3	+	1.6*	-0.53
Cc1ccc2[nH]c(=O)c(C(c3nnnn3CCc3ccccc3)N3CCOCC3)cc2c1 (stereo not drawn)	102	97*	i	97	2.1
Cc1c(NC(=O)COC(=O)c2cc3c4ccccc4n(C)c3s2)c(=O)n(-c2ccccc2)n1C	78	96*	i	83	0.18
Cc1nn(C)c(Cl)c1CN1CCCC(CO)(Cc2ccccc2)C1 (stereo not drawn)	/	24	i	/	0.25
N#C/C(=C\c1ccccc1[N+](=O)[O-])c1nc(C2CC2)cs1	62	7	i	56	-0.34
CCc1nnc(NC(=O)CCN(c2cc(C)cc(C)c2)S(=O)(=O)c2ccc(Cl)cc2)s1	64	79*	i	75	0.64
CCn1c(SCC(=O)Nc2cc3oc4ccccc4c3cc2OC)nnc1-c1cccs1	68	66*	i	62	-1.5
O=C(O)CC(NC(=O)Cc1ccc([N+](=O)[O-])cc1)c1ccc2c(c1)OCO2 (stereo not drawn)	/	-2	i	/	-0.31
CN(C)c1nc(Oc2ccc(OCCOc3ccccc3)nn2)nc(N(C)C)n1	/	7	i	/	1.1
Cc1cc(C)c2nc(-c3cccnc3)cc(C(=O)NC(C)c3cnn(C)c3C)c2c1 (stereo not drawn)	/	20	i	/	1.2
Cc1ccc(F)cc1NC(=O)c1cnccn1	/	-7	i	/	1.3
CC(C)N1CCN(Cc2coc3ccccc3c2=O)CC1CCO (stereo not drawn)	/	-1	i	/	-0.39
SMILES	HCT116 PTEN-null	L major viab	Autophagy mod	HCT116 bCat-KO	Dynein transport
Cc1csc(N(C(=O)CCNC(=O)c2ccc([N+](=O)[O-])cc2)c2ccccc2)n1	95	64*	i	105	-0.53
CCc1ccccc1NC(=O)NC1CC2CCC(C1)N2Cc1cccs1 (stereo not drawn)	96	76*	i	89	-0.89
CN(C)/N=C/c1ccc(P(c2ccc(/C=N/N(C)C)o2)c2ccc(/C=N/N(C)C)o2)o1	/	1	i	/	1.2
Cc1ccc(NCC(=O)N/N=C/c2cc(O)ccc2[N+](=O)[O-])cc1	/	-10	i	/	0.41
CCOc1ccccc1NC(=O)COC(=O)C(CC)c1ccccc1 (stereo not drawn)	/	0	i	/	-0.53
CCC(=O)NC(c1ccccc1OC)c1ccc2cccnc2c1O (stereo not drawn)	2.7*	100*	i	3.9*	0.73
